Measurements as given in publication PMC4124904 (British journal of haematology, 2010).
Blank lines part the entries; values can stand above or below the compound they belong to.

Columns and labels:
[1] = Pharmacokinetic analysis of idarubicin in plasma; format: in vivo, human; conditions: for Cmax: iv, Maximum idarubicin plasma concentration (cmax), schedule A
TOP2A mRNA = test: Real-time PCR of TOP2A mRNA expression in PBMCs; format: in vivo, human
[2] = tested on: patients with relapsed or refractory leukaemia; test: Phase I safety and tolerability: adverse events, DLT, MTD; format: in vivo, human; conditions: Schedule B: for 3 days, with idarubicin 12 mg/m^2/d IV for 3 days
[3] = Pharmacokinetic analysis of vorinostat and two metabolites; format: in vivo, human; conditions: for Tmax / Cmax: human, serum
Outline: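 Relapsed/refractory leukaemia patients self-dosed oral HDAC inhibitor TID for 14 days (arm A) or 3 days (arm B), 3+3 escalation from 100 mg, with anthracycline 12 mg/m2 IV over 30 min on days 1–3. Blood clotted 20–30 min at 4°C, spun 2,000 × g 15 min at 4°C, serum stored at -70°C. […] Dosing times unrecorded, so only Cmax and Tmax were derived.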

[4] = tested on: patients with refractory cutaneous T cell lymphoma (CTCL); conditions: et al 2007, cited from earlier work
[5] = tested on: histone-H3 acetylation in PBMCs; test: Histone-H3 acetylation in PBMCs; format: in vivo, human

half-life ([1]; human, plasma, intravenous): ~11 h | Cmax ([1]; human, plasma, mean, idarubicin 30-min intravenous infusion): 66.1 ng/mL | Cmax ([1]; human, plasma, range, idarubicin 30-min intravenous infusion): 19.5 to 139 ng/mL | Idarubicin peak plasma concentration, mean ([1]; schedule B, idarubicin 30-min intravenous infusion): 55.4 ng/mL
SMILES: CC(=O)[C@]1(O)Cc2c(O)c3c(c(O)c2[C@@H](O[C@H]2C[C@H](N)[C@H](O)[C@H](C)O2)C1)C(=O)c1ccccc1C3=O [idarubicin]

SMILES: O=C(CCCCCCC(=O)Nc1ccccc1)NO [vorinostat]
Change of TOP2A mRNA levels relative to pretreatment (TOP2A mRNA; schedule A, day 1 to day 21, p=0.016, Wilcoxon signed rank test): downregulation | Change of TOP2A mRNA levels relative to pretreatment (TOP2A mRNA; schedule B, by day 3 of therapy, p=0.168, Wilcoxon, returned to baseline later): trend towards downregulation | Maximum tolerated dose (MTD) of vorinostat [2]: 400 mg TID | Plasma concentrations achieved ([3]; TID dosing for 3 days, dose levels of 400 mg and 500 mg): > 2000 nM | Tmax ([3]; oral): 1 to 3 h | Cmax ([3]; oral, Median Cmax for vorinostat, non-responders): 800 nM | Tmax ([3]; po, 100 mg): 2.5 h | Cmax ([3]; po, 100 mg, Vorinostat Mean Cmax, vorinostat 100 mg TID for 3 days oral, with idarubicin, N=3): 688 nM | Cmax ([3]; po, 100 mg, Vorinostat Median Cmax (Range), vorinostat 100 mg TID for 3 days oral, with idarubicin, N=3): 331 nM | Cmax ([3]; po, 200 mg, Vorinostat Mean Cmax, vorinostat 200 mg TID for 3 days oral, with idarubicin, N=3): 522 nM | Cmax ([3]; po, 200 mg, Vorinostat Median Cmax (Range), vorinostat 200 mg TID for 3 days oral, with idarubicin, N=3): 443 nM | Tmax ([3]; po, 300 mg): 2.5 h | Tmax ([3]; po, 400 mg): 2.25 h | Vorinostat Median Tmax ([3]; vorinostat 100 mg TID for 3 days oral, with idarubicin, N=3): 2 h | Vorinostat Median Tmax ([3]; vorinostat 200 mg TID for 3 days oral, with idarubicin, N=3): 1 h | Vorinostat Median Tmax ([3]; vorinostat 500 mg TID for 3 days oral, with idarubicin, N=5): 3 h | Response rate ([4]; Phase II, 3 different schedules, refractory CTCL, ref Duvic): 24% | Objective response rate ([4]; second Phase II trial, progressive or refractory CTCL, ref Olsen): 30% | Patients with detectable histone acetylation at day 21 ([5]; 3-day schedule of vorinostat): 50% | Patient samples with increased histone-H3 acetylation ([5]; 15 of 33 available patient samples, both schedules): 46% | Patients with increased histone-H3 acetylation ([5]; schedule A): 5/11 | Patients with increased histone-H3 acetylation ([5]; schedule B): 10/22
